Results: ChEMBL document CHEMBL1124405, “Synthesis and copper-dependent antimycoplasmal activity of 1-amino-3-(2-pyridyl)isoquinoline derivatives. 2. Amidines” (1989)
Values after ≈ are worked out from the molar mass of the structure shown.

Assays:
Format in all cases: functional
[1] = tested on: Mycoplasmoides gallisepticum; assay: The anti-mycoplasmal activity was determined against Mycoplasma gallisepticum K514 with the addition of copper (40 uM CuSO4)
Procedure, shortened: (§1)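 Broth-dilution MIC in modified Adler medium at pH 8.0, with heat-inactivated horse serum, benzylpenicillin and phenol red. CuSO4 was added to a final 40 μM. Compounds were in DMSO (final 1.25%) and tested in serial 2-fold dilutions, in duplicate, up to 100 μM. Each tube (3 mL) received 1 mL of fresh culture (A660 0.22, pH 6.8) and was incubated at 37 °C for 24 h. MIC was the lowest concentration without indicator color change.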

[2] = tested on: Mycoplasmoides gallisepticum; assay: The anti-mycoplasmal activity was determined against Mycoplasma gallisepticum K514 without the addition of copper
Procedure, shortened: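 No copper was added; the medium's copper was below 3 μM. The medium was modified Adler at pH 8.0, with horse serum, benzylpenicillin and phenol red. Compounds were in DMSO (final 1.25%) and tested in serial 2-fold duplicate dilutions up to 100 μM. Each tube held 3 mL of medium plus 1 mL of fresh culture (A660 0.22) and was incubated at 37 °C for 24 h. MIC was the lowest concentration preventing phenol red color change.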

[3] = tested on: Mycoplasmoides gallisepticum; assay: The anti-mycoplasmal activity against Mycoplasma gallisepticum K514 with the addition of copper at 40 uM CuSO4; procedure, shortened: as §1

Compound	MIC [1]	MIC [2]	MIC [3]
Cc1cccc(C(=N)Nc2nc(-c3ccccn3)cc3ccccc23)n1	0.065 µM (≈ 0.0221 µg/mL)	0.39 µM (≈ 0.132 µg/mL)	–
Cc1cccc(C(=N)Nc2nc(-c3ccccn3)cc3ccccc23)c1	0.0488 µM (≈ 0.0165 µg/mL)	0.78 µM (≈ 0.264 µg/mL)	–
Cc1cccc2c(NC(=N)c3ccccn3)nc(-c3ccccc3)cc12	> 100 µM	> 100 µM	–
N=C(Nc1ccccn1)c1ccccn1	–	> 500 µM	250 µM (≈ 49.6 µg/mL)
N=C(Nc1nc(-c2ccccn2)cc2ccccc12)c1ccc(Cl)cc1	0.195 µM (≈ 0.07 µg/mL)	6.25 µM (≈ 2.24 µg/mL)	–
COc1cccc(C(=N)Nc2nc(-c3ccccn3)cc3ccccc23)c1	0.078 µM (≈ 0.0276 µg/mL)	1.56 µM (≈ 0.553 µg/mL)	–
N=C(Nc1nc(-c2ccccn2)cc2ccccc12)c1ccccc1	0.0634 µM (≈ 0.0206 µg/mL)	0.195 µM (≈ 0.0633 µg/mL)	–
N=C(Nc1nc(-c2ccccn2)cc2ccccc12)c1cccc(Cl)c1	0.195 µM (≈ 0.07 µg/mL)	6.25 µM (≈ 2.24 µg/mL)	–
N=C(Nc1nc(-c2ccccn2)cc2ccccc12)c1ccc(Cl)c(Cl)c1	0.78 µM (≈ 0.307 µg/mL)	> 10 µM	–
CC[C@H]1OC(=O)C[C@@H](O)[C@H](C)[C@@H](O[C@@H]2O[C@H](C)[C@@H](O[C@H]3C[C@@](C)(O)[C@@H](O)[C@H](C)O3)[C@H](N(C)C)[C@H]2O)[C@@H](CC=O)C[C@@H](C)C(=O)/C=C/C(C)=C/[C@@H]1CO[C@@H]1O[C@H](C)[C@@H](O)[C@@H](OC)[C@H]1OC [TYLOSIN]	0.1 µM (≈ 0.0916 µg/mL)	0.1 µM (≈ 0.0916 µg/mL)	–
Cc1cc(C)nc(C(=N)Nc2nc(-c3ccccn3)cc3ccccc23)n1	–	0.195 µM (≈ 0.0691 µg/mL)	0.0455 µM (≈ 0.0161 µg/mL)
N=C(Nc1nc(-c2ccccn2)cc2ccccc12)c1ccccn1	0.0325 µM (≈ 0.0106 µg/mL)	0.39 µM (≈ 0.127 µg/mL)	–
Cc1ccc(C(=N)Nc2nc(-c3ccccn3)cc3ccccc23)cc1	0.0683 µM (≈ 0.0231 µg/mL)	0.78 µM (≈ 0.264 µg/mL)	–
N=C(Nc1nc(-c2ccccn2)cc2ccccc12)c1cnccn1	0.039 µM (≈ 0.0127 µg/mL)	0.195 µM (≈ 0.0636 µg/mL)	–
Cc1cc(C(=N)Nc2nc(-c3ccccn3)cc3ccccc23)ccn1	0.065 µM (≈ 0.0221 µg/mL)	0.39 µM (≈ 0.132 µg/mL)	–
COc1ccc(C(=N)Nc2nc(-c3ccccn3)cc3ccccc23)cc1	0.104 µM (≈ 0.0369 µg/mL)	0.78 µM (≈ 0.276 µg/mL)	–
CUPRIC SULFATE	–	700 µM	–
Nc1nc(-c2ccccn2)cc2ccccc12	–	452 µM (≈ 100 µg/mL)	0.45 µM (≈ 0.0996 µg/mL)
N=C(Nc1nc(-c2ccccn2)cc2ccccc12)c1ccncc1	0.039 µM (≈ 0.0127 µg/mL)	0.39 µM (≈ 0.127 µg/mL)	–
N=C(Nc1nc(-c2ccccn2)cc2ccccc12)c1ncccn1	0.0325 µM (≈ 0.0106 µg/mL)	0.195 µM (≈ 0.0636 µg/mL)	–
